# Test results from ChEMBL document CHEMBL1128538, “Novel antagonists of platelet-activating factor. 1. Synthesis and structure-activity relationships of benzodiazepine and benzazepine derivatives of 2-methyl-1-phenylimidazo[4,5-c]pyridine” (J Med Chem, 1995).
# Target: Platelet-activating factor receptor (Mus musculus) (UniProt Q62035)
# Experiment: Ability to protect mice from lethal effects after administration of PAF (Platelet-Activating Factor)
# Assay type: functional, organism-based
# Procedure, shortened: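 Mice received the test agent orally and were then given a lethal PAF injection. ED50 was taken as the oral dose that protected the animals from PAF-induced death.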
# Chain of Platelet-activating factor receptor (Mus musculus) (Q62035 whole entry): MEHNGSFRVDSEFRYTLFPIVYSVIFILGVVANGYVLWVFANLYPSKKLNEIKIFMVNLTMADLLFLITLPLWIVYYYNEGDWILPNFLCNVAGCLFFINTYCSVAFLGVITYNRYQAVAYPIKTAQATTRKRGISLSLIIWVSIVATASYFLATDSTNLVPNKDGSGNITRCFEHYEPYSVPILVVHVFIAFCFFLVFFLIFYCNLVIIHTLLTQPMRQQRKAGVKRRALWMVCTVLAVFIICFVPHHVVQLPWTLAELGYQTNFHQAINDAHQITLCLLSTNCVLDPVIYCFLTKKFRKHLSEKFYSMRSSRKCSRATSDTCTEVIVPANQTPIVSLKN
row,SMILES,ED50
1,Cc1nc2cnccc2n1-c1ccc(C2=Nc3ccccc3N(C)C(=O)C2)cc1,0.03 mg/kg
2,Cc1nc2cnccc2n1-c1ccc(C2CC(=O)Nc3cc(Cl)c(Cl)cc3C2)cc1 (stereo not given),0.05 mg/kg
3,Cc1nc2cnccc2n1-c1ccc(C2=Nc3ccccc3NC(=O)C2)cc1,0.5 mg/kg
4,Cc1nc2cnccc2n1-c1ccc(C2CC(=O)N(C)c3cc(Cl)c(Cl)cc3C2)cc1 (stereo not given),0.03 mg/kg
5,Cc1nc2cnccc2n1-c1ccc(C2=CCC(=O)c3ccccc3N2)cc1,0.75 mg/kg
6,Cc1cc2c(cc1C)NC(=O)CC(c1ccc(-n3c(C)nc4cnccc43)cc1)=N2,0.12 mg/kg
7,Cc1nc2cnccc2n1-c1ccc(C2=Nc3cc(Cl)c(Cl)cc3NC(=O)C2)cc1,0.07 mg/kg
8,Cc1nc2cnccc2n1-c1ccc(C2=Nc3cc(Cl)c(Cl)cc3C(=O)NC2)cc1,0.2 mg/kg

# Tested on: Mus musculus
# Experiment: The compound was tested for their ability to protect mice from lethal effects after administration of PAF (Platelet-Activating Factor)
# Assay type: functional
# Procedure, shortened: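 Mice were given the compound orally and then a lethal injection of PAF. The value is the oral dose (ED50) that protected the mice from PAF-induced death.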
row,SMILES,ED50
1,Cc1nnc2n1-c1sc3c(c1C(c1ccccc1Cl)=NC2)CC(C(=O)N1CCOCC1)C3 (stereo not given) [BEPAFANT],0.1 mg/kg
2,CCOC(=O)C1=C(c2ccc(-n3c(C)nc4cnccc43)cc2)NC(C)=C(C(=O)Nc2ccccn2)C1c1ccccc1Cl (stereo not given),0.26 mg/kg
